According to ChEMBL document CHEMBL3124926, “Identification of highly efficacious glucocorticoid receptor agonists with a potential for reduced clinical bone side effects” (J Med Chem, 2014):
Values after ≈ are worked out from the molar mass of the structure shown. Blank lines part the entries; values can stand above or below the molecule they belong to.

Key:
[1] = test system: Mus musculus; assay: Antiinflammatory activity in po dosed Balb/c mouse assessed as inhibition of LPS-induced TNFalpha production administered 60 mins prior to LPS challenge measured after 1 hr by […]; assay type: functional
[2] = test system: Mus musculus; assay: Toxicity in collagen-induced B10.RIII mouse arthritis model assessed as change in body fat at 100 mg/kg, po qd for 35 days relative to 30% cremophor-treated control; assay type: organism-based; set-up: dose 100 mg/kg, route oral; conditions: in vivo, 840 h
Method in brief: (§1)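 Female B10.RIII mice were immunized with porcine type II collagen in complete Freund's adjuvant, enrolled at arthritis onset (10/group), and dosed orally once daily for five weeks in 30% cremophor vehicle. Four paws were scored 1–4 (max 16), as AUC. Serum biomarkers were taken at day 35. Femur cortical thickness was measured by microCT in non-immunized, age-matched mice dosed identically.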

[3] = test system: Mus musculus; assay: Toxicity in collagen-induced B10.RIII mouse arthritis model assessed as change in insulin level at 100 mg/kg, po qd for 35 days relative to 30% cremophor-treated control; assay type: organism-based; set-up: dose 100 mg/kg, route oral; conditions: in vivo, 840 h; method in brief: as §1
[4] = test system: Mus musculus; assay: Toxicity in collagen-induced B10.RIII mouse arthritis model assessed as change in femur cortical thickness at 100 mg/kg, po qd for 35 days relative to 30% cremophor-treated control; assay type: organism-based; set-up: dose 100 mg/kg, route oral; conditions: in vivo, 840 h; method in brief: as §1
[5] = test system: Rattus norvegicus; assay: Clearance in rat at 2 mg/kg, iv and 30 mg/kg, po; assay type: ADME, organism-based; conditions: in vivo
Method in brief: (§2)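 Rat PK: 2 mg/kg iv in 80/20 PEG/water and 30 mg/kg po in 80/18/2 PEG/water/Tween.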

[6] = Oral bioavailability in rat at 30 mg/kg; assay type: ADME, organism-based; conditions: in vivo
[7] = molecular target: T1, Mineralocorticoid receptor (Homo sapiens, UniProt P08235); assay: Competitive binding affinity to mineralocorticoid receptor (unknown origin) expressed in baculovirus-infected cell system after 1 hr by fluorescence polarization assay in presence of tetramethylrhodamine-labeled dexamethasone
T1 sequence (P08235 whole entry): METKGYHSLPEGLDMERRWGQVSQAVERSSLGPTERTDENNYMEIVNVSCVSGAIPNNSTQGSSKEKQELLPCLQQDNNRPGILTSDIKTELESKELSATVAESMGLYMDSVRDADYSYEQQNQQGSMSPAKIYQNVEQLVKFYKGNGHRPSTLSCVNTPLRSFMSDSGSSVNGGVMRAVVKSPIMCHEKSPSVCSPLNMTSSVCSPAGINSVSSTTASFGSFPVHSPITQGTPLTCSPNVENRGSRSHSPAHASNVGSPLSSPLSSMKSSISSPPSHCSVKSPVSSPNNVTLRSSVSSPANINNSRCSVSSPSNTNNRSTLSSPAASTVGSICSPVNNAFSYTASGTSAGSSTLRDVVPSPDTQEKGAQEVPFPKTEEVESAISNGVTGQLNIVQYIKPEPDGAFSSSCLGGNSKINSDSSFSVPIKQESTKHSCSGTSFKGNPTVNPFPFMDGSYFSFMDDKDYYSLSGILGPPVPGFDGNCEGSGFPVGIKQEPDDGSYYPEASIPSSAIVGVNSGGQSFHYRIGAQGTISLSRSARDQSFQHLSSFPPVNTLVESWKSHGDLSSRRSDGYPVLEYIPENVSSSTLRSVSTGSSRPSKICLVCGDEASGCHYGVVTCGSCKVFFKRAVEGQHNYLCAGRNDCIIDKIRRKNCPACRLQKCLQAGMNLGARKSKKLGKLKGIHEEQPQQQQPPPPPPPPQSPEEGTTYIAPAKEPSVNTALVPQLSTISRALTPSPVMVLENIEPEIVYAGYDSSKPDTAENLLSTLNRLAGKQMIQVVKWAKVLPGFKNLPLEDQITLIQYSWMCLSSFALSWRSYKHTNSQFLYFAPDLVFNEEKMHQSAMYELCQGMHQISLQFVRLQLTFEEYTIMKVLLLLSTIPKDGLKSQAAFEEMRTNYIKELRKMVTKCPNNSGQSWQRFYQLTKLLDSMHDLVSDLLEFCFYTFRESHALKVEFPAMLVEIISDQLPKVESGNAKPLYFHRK
Method in brief: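 Lysates of baculovirus-infected insect cells co-expressing receptor with HSP-70, HSP-90 and p23 (GR diluted 300-fold, MR 17-fold). Probe 5 nM tetramethylrhodamine-dexamethasone in TES/KCl/molybdate/EDTA/CHAPS/glycerol/DTT buffer, pH 7.4, 1% DMSO. 1 h at room temperature in the dark; fluorescence polarization read (ex 550/em 580 nm). Background set with 2 μM dexamethasone. IC50 from duplicate 11-point curves, four-parameter fit, mean of at least two determinations.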

[8] = Cmax in B10.RIII mouse at 100 mg/kg, po; assay type: ADME, organism-based; set-up: dose 100 mg/kg, route oral; conditions: in vivo
Method in brief: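 Plasma levels measured in satellite B10.RIII mice (n = 3) after a single 100 mg/kg oral dose.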

[9] = test system: Mus musculus; assay: Toxicity in collagen-induced B10.RIII mouse arthritis model assessed as change in free fatty acid level at 100 mg/kg, po qd for 35 days relative to 30% cremophor-treated control; assay type: organism-based; set-up: dose 100 mg/kg, route oral; conditions: in vivo, 840 h; method in brief: as §1
[10] = Volume of distribution at steady state in rat at 2 mg/kg, iv and 30 mg/kg, po; assay type: ADME, organism-based; conditions: in vivo, read-out: Vdss; method in brief: as §2
[11] = test system: Mus musculus; assay: Toxicity in collagen-induced B10.RIII mouse arthritis model assessed as change in free fatty acid level at 100 mg/kg, po qd for 35 days relative to 1% methylcellulose-treated control; assay type: organism-based; set-up: dose 100 mg/kg, route oral; conditions: in vivo, 840 h
Method in brief: (§3)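 Female B10.RIII mice were immunized at 12–15 weeks with porcine type II collagen emulsified in complete Freund's adjuvant (100 μg intradermal, tail base). Animals were enrolled at first arthritis signs, 10 per group, and dosed orally once daily for five weeks in 1% methylcellulose. Paws were scored 1–4 each (max 16), with AUC taken. Serum was collected at day 35. Femur cortical thickness was measured by microCT in non-immunized, age-matched mice given the same dosing.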

[12] = Volume of distribution at steady state in rat at 5 mg/kg, iv and 30 mg/kg, po; assay type: ADME, organism-based; conditions: in vivo, read-out: Vdss
Method in brief: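 Rat pharmacokinetics: single intravenous dose of 5 mg/kg in 80/20 PEG/water, plus a separate oral dose of 30 mg/kg in 80/18/2 PEG/water/Tween. Steady-state volume of distribution is from the iv arm; clearance, half-life and oral bioavailability come from the same study.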

[13] = test system: Mus musculus; assay: Toxicity in nonimmunized, nondiseased mouse assessed as change in femur cortical thickness at 100 mg/kg, po qd for 35 days relative to 1% methylcellulose-treated control; conditions: in vivo, 840 h
[14] = test system: Rattus norvegicus; assay: Clearance in rat at 5 mg/kg, iv and 30 mg/kg, po; assay type: ADME, organism-based; conditions: in vivo
Method in brief: (§4)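 Rat PK: 5 mg/kg iv in 80/20 PEG/water and 30 mg/kg po in 80/18/2 PEG/water/Tween.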

[15] = test system: Mus musculus; assay: Toxicity in collagen-induced B10.RIII mouse arthritis model assessed as change in body fat at 100 mg/kg, po qd for 35 days relative to 1% methylcellulose-treated control; assay type: organism-based; set-up: dose 100 mg/kg, route oral; conditions: in vivo, 840 h; method in brief: as §3
[16] = Half life in rat at 5 mg/kg, iv and 30 mg/kg, po; assay type: ADME, organism-based; conditions: in vivo; method in brief: as §4
[17] = test system: Mus musculus; assay: Toxicity in collagen-induced B10.RIII mouse arthritis model assessed as change in AUC at 100 mg/kg, po qd for 35 days relative to 1% methylcellulose-treated control; assay type: organism-based; set-up: dose 100 mg/kg, route oral; conditions: in vivo, 840 h; method in brief: as §3
[18] = Aqueous solubility of the compound in buffer at pH 7; assay type: physicochemical
[19] = Permeability across human Caco2 cells; assay type: ADME, cell-based; conditions: Caco-2, read-out: permeability

IC50 [7]: 1900 nM
SMILES: Cc1ccc(F)cc1C(C)(C)CC(O)(Cc1cc2nc(-c3ccccc3)ncc2[nH]1)C(F)(F)F (racemic)

IC50 [7]: > 2000 nM
SMILES: Cc1ccc(F)cc1C(C)(C)CC(O)(Cc1cc2nc(-c3cccnc3)ncc2[nH]1)C(F)(F)F (racemic)

IC50 [7]: > 2000 nM
SMILES: Cc1ccc(F)cc1C(C)(C)CC(O)(Cc1cc2nc(N3CCS(=O)(=O)CC3)ncc2[nH]1)C(F)(F)F (racemic)

IC50 [7]: 1200 nM
SMILES: CC(C)(CC(O)(Cc1cc2ncncc2[nH]1)C(F)(F)F)c1ccc(F)cc1O (racemic)

The remaining lines, values behind:

SMILES: Cc1ccc(F)cc1C(C)(C)C[C@@](O)(Cc1cc2nnccc2[nH]1)C(F)(F)F
ED50 [1]: 3 mg/kg
Activity [2]: 8%
Activity [3]: -36%
Activity [4]: -8%
CL [5]: > 100%
bioavailability [6]: 9%
IC50 [7]: 260 nM
Cmax [8]: 38.9 µM
Activity [9]: -2%
Vd [10]: 3.7 L/kg

SMILES: Cc1ccc(F)cc1C(C)(C)C[C@@](O)(Cc1cc2ncncc2[nH]1)C(F)(F)F
Activity [11]: 14%
ED50 [1]: 1 mg/kg
Vd [12]: 2.1 L/kg
Activity [13]: -6%
CL [14]: 61%
bioavailability [6]: 13%
Activity [15]: 32%
half-life [16]: 36 min
IC50 [7]: 475 nM
Cmax [8]: 4.32 µM
Activity [17]: -57%

SMILES: CC(C)(CC(O)(Cc1cc2ncncc2[nH]1)C(F)(F)F)c1cc(Cl)cc2c1OCC2 (racemic)
IC50 [7]: 340 nM

SMILES: Cc1ccc(F)cc1C(C)(C)CC(O)(Cc1cc2nnccc2[nH]1)C(F)(F)F (racemic)
solubility [18]: 2 µg/mL (≈ 5.06 µM)
Papp [19]: 13 ×10⁻⁶ cm/s
IC50 [7]: 615 nM

SMILES: Cc1ccc(F)cc1C(C)(C)CC(O)(Cc1cc2cc(-c3ccccc3)nnc2[nH]1)C(F)(F)F (racemic)
IC50 [7]: > 2000 nM

SMILES: Cc1ccc(F)cc1C(C)(C)CC(O)(Cc1cc2ncncc2[nH]1)C(F)(F)F (racemic)
solubility [18]: 11 µg/mL (≈ 27.8 µM)
Papp [19]: 11 ×10⁻⁶ cm/s
IC50 [7]: 855 nM
